Our source for the inhibition, IC50 and Ratio IC50 values is ChEMBL document CHEMBL3797187, “Design, synthesis and biological evaluation of potent FAAH inhibitors” (Bioorg Med Chem Lett, 2016).

The target in data set [1] is T1, Fatty-acid amide hydrolase 1 (Homo sapiens) (UniProt O00519).
T1 sequence (whole entry): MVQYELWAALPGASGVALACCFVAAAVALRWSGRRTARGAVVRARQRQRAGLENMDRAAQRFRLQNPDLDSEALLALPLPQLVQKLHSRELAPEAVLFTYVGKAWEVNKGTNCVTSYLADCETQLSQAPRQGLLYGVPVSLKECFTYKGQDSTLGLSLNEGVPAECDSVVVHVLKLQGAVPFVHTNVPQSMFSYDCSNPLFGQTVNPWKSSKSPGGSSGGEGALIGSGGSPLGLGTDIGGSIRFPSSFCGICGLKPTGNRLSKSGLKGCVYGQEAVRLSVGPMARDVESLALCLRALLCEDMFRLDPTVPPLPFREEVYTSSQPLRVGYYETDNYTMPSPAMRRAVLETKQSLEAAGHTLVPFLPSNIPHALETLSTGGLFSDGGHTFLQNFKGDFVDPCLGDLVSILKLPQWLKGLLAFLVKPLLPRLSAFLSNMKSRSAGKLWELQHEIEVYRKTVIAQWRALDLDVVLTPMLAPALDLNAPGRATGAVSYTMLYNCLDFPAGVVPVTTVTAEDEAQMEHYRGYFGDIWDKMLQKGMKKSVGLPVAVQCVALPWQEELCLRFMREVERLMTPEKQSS
Briefly: Inhibition of human recombinant FAAH expressed in sf21 cells using AMC-AA as substrate at 10 uM preincubated for 15 mins followed by substrate addition measured after 2 hrs by spectrophotometric analysis relative to control. The procedure, abridged: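 Human recombinant FAAH expressed in SF21 cells, 4 U/mL, preincubated 15 min with compound at 37 °C in Tris buffer pH 9. Hydrolysis of the fluorogenic substrate AMC-arachidonamide then measured. Single-point screen at 10 µM as % inhibition. IC50 from concentration-response, mean ± SEM of three experiments performed in duplicate.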

Data set [2] can be described thus: Cytotoxicity against human HT-29 cells assessed as growth inhibition at 10 uM after 72 hrs by MTS assay relative to control. The data set is classed as cell-based. As to conditions: read-out: GI. Put shortly:
(§1)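 Test compounds at 10 µM on human colorectal adenocarcinoma HT29 and human embryonic kidney HEK293 cells. Cell proliferation scored colorimetrically by MTS tetrazolium reduction to formazan (NADPH-dependent oxidoreductase activity as viable-cell readout). Reported as % inhibition at 10 µM.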
(In general: Formazan colour is commonly taken as a measure of viable cells.)

Data set [3] is described as follows: Cytotoxicity against human HEK293 cells assessed as growth inhibition at 10 uM after 72 hrs by MTS assay relative to control. The data set is classed as cell-based. The settings on record: read-out: GI. The procedure, abridged:
as §1

Data set [4] concerns the target T2, Fatty-acid amide hydrolase 1 (Homo sapiens, UniProt O00519).
T2 sequence (O00519 whole entry): T1 sequence (whole entry)
As to the kind of experiment: Inhibition of human recombinant FAAH expressed in sf21 cells using AMC-AA as substrate preincubated for 15 mins followed by substrate addition measured after 2 hrs by spectrophotometric analysis. The procedure, abridged: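 Human recombinant FAAH expressed in SF21 cells, 4 U/mL, preincubated 15 min with compound at 37 °C in Tris buffer pH 9. Hydrolysis of the fluorogenic substrate AMC-arachidonamide then measured. IC50 from concentration-response, mean ± SEM of three experiments performed in duplicate.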

The target of data set [5] is T1, Fatty-acid amide hydrolase 1 (Homo sapiens). Briefly: Potency index, ratio of 5-(4-Pentyloxy-phenyl)-isoxazole-3-carboxylic acid adamantan-1-ylamide IC50 to compound IC50 for human recombinant FAAH expressed in sf21 cells.

The structures appear in SMILES notation.

A word on the IC50: it is the concentration that gives 50% inhibition.

In the case of `CN1CCN(C(=O)c2ccc(-c3ccc(-c4cc(C(=O)NC56CC7CC(CC(C7)C5)C6)no4)cn3)cc2)CC1`, the inhibition in data set [1] was 10%. The inhibition at 72 h, 10 µM came out at 0% in data set [2] and 3% in data set [3].

For the molecule `CN1CCN(C(=O)c2ccc(-c3ccc(-c4cc(C(=O)NC56CC7CC(CC(C7)C5)C6)no4)cc3)cc2)CC1`, in data set [1], the inhibition is 23%. For the same molecule, the figures for the inhibition at 72 h, 10 µM in data set [2] and in data set [3] were 24% and 37%, respectively.

Consider `O=C(NC12CC3CC(CC(C3)C1)C2)c1cc(-c2ccc(-c3ccco3)cc2)on1`, for which the inhibition in data set [1] amounted to 31%. Further, the figures for the inhibition at 72 h, 10 µM in data set [2] and in data set [3] were 0% and 12%, respectively.

As to `CN1CCN(Cc2cccc(-c3ccc(-c4cc(C(=O)NC56CC7CC(CC(C7)C5)C6)no4)cc3)c2)CC1`, the inhibition in data set [1] was found to be 63%. Moreover, the IC50 in data set [4] is 1.13 µM. The inhibition at 72 h, 10 µM stood at 97% in data set [2] and 93% in data set [3].

In the case of `O=C(NC12CC3CC(CC(C3)C1)C2)c1cc(-c2ccc(-c3ccncc3)nc2)on1`, the inhibition in data set [1] stood at 23%. Besides, the inhibition at 72 h, 10 µM in data set [2] turned out to be 0%; in data set [3], 1%.

Take `COc1ccccc1-c1ccc(-c2cc(C(=O)NC34CC5CC(CC(C5)C3)C4)no2)cc1`: the inhibition in data set [1] worked out at 47%. Also, the inhibition at 72 h, 10 µM is 2% in data set [2] and 25% in data set [3].

As for `NC(=O)c1cccc(-c2ccc(-c3cc(C(=O)NC45CC6CC(CC(C6)C4)C5)no3)cc2)c1`, the inhibition in data set [1] came to 11%. Also, the inhibition at 72 h, 10 µM came out at 0% in data set [2] and 3% in data set [3].

On to `COc1cc(-c2ccc(-c3cc(C(=O)NC45CC6CC(CC(C6)C4)C5)no3)cc2)cc(OC)c1OC`, for which, in data set [1], the inhibition stood at 42%. Moreover, the inhibition at 72 h, 10 µM was 6% in data set [2] and 32% in data set [3].

Consider `CC(=O)c1ccc(-c2ccc(-c3cc(C(=O)NC45CC6CC(CC(C6)C4)C5)no3)cc2)cc1`, for which, in data set [1], the inhibition turned out to be 18%. Moreover, the inhibition at 72 h, 10 µM in data set [2] worked out at 4%; in data set [3], 5%.

For the molecule `N#Cc1cccc(-c2ccc(-c3cc(C(=O)NC45CC6CC(CC(C6)C4)C5)no3)cc2)c1`, the inhibition in data set [1] stood at 64%. Also, the IC50 in data set [4] was determined as 0.24 µM. In addition, the inhibition at 72 h, 10 µM in data set [2] and in data set [3] was 0% in each case. The Ratio IC50 in data set [5] came out at 2.

Regarding `O=C(NC12CC3CC(CC(C3)C1)C2)c1cc(-c2ccc(-c3ccncc3)cc2)on1`, the inhibition in data set [1] amounted to 17%. The figures for the inhibition at 72 h, 10 µM in data set [2] and in data set [3] were 1% and 9%, respectively.

Take `O=C(NC12CC3CC(CC(C3)C1)C2)c1cc(-c2ccc(-c3ccc(C(=O)N4CCOCC4)cc3)cc2)on1`: the inhibition in data set [1] is 24%. For the same molecule, the inhibition at 72 h, 10 µM in data set [2] was determined as 0%; in data set [3], 23%.

Regarding `O=C(NC12CC3CC(CC(C3)C1)C2)c1cc(-c2ccc(-c3cccc(C(=O)N4CCOCC4)c3)cc2)on1`, in data set [1], the inhibition turned out to be 49%. Further, the inhibition at 72 h, 10 µM in data set [2] is 10%; in data set [3], 54%.

`CC(=O)c1cccc(-c2ccc(-c3cc(C(=O)NC45CC6CC(CC(C6)C4)C5)no3)cn2)c1`: the inhibition in data set [1] came out at 22%. For the same molecule, the inhibition at 72 h, 10 µM worked out at 0% in data set [2] and 18% in data set [3].

In the case of `COc1ccc(-c2ccc(-c3cc(C(=O)NC45CC6CC(CC(C6)C4)C5)no3)cc2)cc1OC`, the inhibition in data set [1] is 14%. Besides, the results for the inhibition at 72 h, 10 µM in data set [2] and in data set [3] were 7% and 29%, respectively.

Consider `COc1cccc(-c2ccc(-c3cc(C(=O)NC45CC6CC(CC(C6)C4)C5)no3)cc2)c1`, for which, in data set [1], the inhibition was 58%. The IC50 in data set [4] came out at 0.72 µM. The inhibition at 72 h, 10 µM in data set [2] came out at 0%; in data set [3], 20%.

Turning to `CC(=O)c1ccc(-c2ccc(-c3cc(C(=O)NC45CC6CC(CC(C6)C4)C5)no3)cn2)cc1`, the inhibition in data set [1] amounted to 13%. For the same molecule, the inhibition at 72 h, 10 µM in data set [2] amounted to 0%; in data set [3], 5%.

With `NC(=O)c1cccc(-c2ccc(-c3cc(C(=O)NC45CC6CC(CC(C6)C4)C5)no3)cn2)c1`, the inhibition in data set [1] came out at 20%. Moreover, the inhibition at 72 h, 10 µM was 14% in data set [2] and 1% in data set [3].

As to `O=C(NC12CC3CC(CC(C3)C1)C2)c1cc(-c2ccc(-c3cnc4ccccc4c3)cc2)on1`, the inhibition in data set [1] was found to be 22%. For the same molecule, the inhibition at 72 h, 10 µM is 0% in data set [2] and 24% in data set [3].

`CC(=O)c1cccc(-c2ccc(-c3cc(C(=O)NC45CC6CC(CC(C6)C4)C5)no3)cc2)c1`: in data set [1], the inhibition is 56%. For the same molecule, in data set [4], the IC50 was determined as 0.59 µM. Further, the inhibition at 72 h, 10 µM in data set [2] is 1%; in data set [3], 16%.

On to `NC(=O)c1ccc(-c2ccc(-c3cc(C(=O)NC45CC6CC(CC(C6)C4)C5)no3)cc2)cc1`, for which, in data set [1], the inhibition turned out to be 10%. Further, the inhibition at 72 h, 10 µM was determined as 0% in data set [2] and 4% in data set [3].

`CN1CCN(C(=O)c2cccc(-c3ccc(-c4cc(C(=O)NC56CC7CC(CC(C7)C5)C6)no4)cc3)c2)CC1`: in data set [1], the inhibition amounted to 44%. Further, the inhibition at 72 h, 10 µM was determined as 55% in data set [2] and 47% in data set [3].

Take `O=C(NC12CC3CC(CC(C3)C1)C2)c1cc(-c2ccc(-c3cccc(CN4CCOCC4)c3)cc2)on1`: the inhibition in data set [1] came to 69%. The IC50 in data set [4] came to 0.83 µM. Besides, the inhibition at 72 h, 10 µM worked out at 0% in data set [2] and 38% in data set [3].

Regarding `O=C(NC12CC3CC(CC(C3)C1)C2)c1cc(-c2ccc(-c3ccc(C(=O)N4CCOCC4)cc3)nc2)on1`, in data set [1], the inhibition is 12%. Further, the inhibition at 72 h, 10 µM in data set [2] was determined as 0%; in data set [3], 10%.

Consider `O=C(NC12CC3CC(CC(C3)C1)C2)c1cc(-c2ccc(-c3ccc4c(c3)OCO4)cc2)on1`, for which the inhibition in data set [1] stood at 18%. The inhibition at 72 h, 10 µM turned out to be 0% in data set [2] and 9% in data set [3].

As to `NC(=O)c1cccc(-c2cccc(OC(=O)NC3CCCCC3)c2)c1` [URB-597], the inhibition in data set [1] came out at 98%. In addition, the inhibition at 72 h, 10 µM in data set [2] and in data set [3] was 0% each time.

As to `CCCCCOc1ccc(-c2cc(C(=O)NC34CC5CC(CC(C5)C3)C4)no2)cc1`, in data set [1], the inhibition came out at 79%.

Regarding `O=C(NC12CC3CC(CC(C3)C1)C2)c1cc(-c2ccc(-c3ccc(CN4CCOCC4)cc3)cc2)on1`, in data set [1], the inhibition was found to be 16%. The inhibition at 72 h, 10 µM in data set [2] was found to be 0%; in data set [3], 20%.

For the molecule `COc1ccc(-c2ccc(-c3cc(C(=O)NC45CC6CC(CC(C6)C4)C5)no3)cc2)cc1`, the inhibition in data set [1] was determined as 15%. In addition, the inhibition at 72 h, 10 µM was 0% in data set [2] and 2% in data set [3].

For `O=C(NC12CC3CC(CC(C3)C1)C2)c1cc(-c2ccc(-c3ccccc3)nc2)on1`, the inhibition in data set [1] is 23%. Moreover, the values for the inhibition at 72 h, 10 µM in data set [2] and in data set [3] were 0% and 14%, respectively.

For the molecule `CN1CCN(Cc2ccc(-c3ccc(-c4cc(C(=O)NC56CC7CC(CC(C7)C5)C6)no4)cc3)cc2)CC1`, the inhibition in data set [1] amounted to 41%. In addition, the figures for the inhibition at 72 h, 10 µM in data set [2] and in data set [3] were 90% and 89%, respectively.
